Results published in ChEMBL document CHEMBL4673343, “Lythrum salicaria Ellagitannins Stimulate IPEC-J2 Cells Monolayer Formation and Inhibit Enteropathogenic Escherichia coli Growth and Adhesion” (J Nat Prod, 2020).
Converted amounts (≈) assume the structure as drawn. The source made the active and inactive calls. The calls are words filed in the database; no cut-off is given here.

Experiments:
[1] = system: IPEC-J2; assay: Induction of porcine IPEC-J2 cells monolayer development assessed as increase in transepithelial electrical resistance at 50 uM after 6 days by voltammetric method; assay type: functional, cell-based; conditions: Sus scrofa domesticus, time 6.0 day
[2] = system: Escherichia coli; assay: Growth inhibition of Escherichia coli DSM 2840 at 20 to 500 uM measured every 5 mins for 24 hrs by turbidometric analysis; assay type: functional, organism-based; conditions: dose 20-500 µM, time hrs <=24
Outline: (§1)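 Strains were revived from cryostocks and passaged twice daily in BHI with shaking at 37 °C over 2 days. Double-strength BHI plus diluted test stock (compounds in DMSO, 0.22 μm filtered), inoculum at final 10^4 CFU/mL, film-sealed for anaerobic conditions, 37 °C in plate reader. OD690 was read every 5 min for 24 h; lag time came from the lag-exponential method. Three independent experiments were run, each in triplicate.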

[3] = system: Escherichia coli; assay: Growth inhibition of Escherichia coli 0147:K89:K88 at 20 to 500 uM measured every 5 mins for 24 hrs by turbidometric analysis; assay type: functional, organism-based; conditions: dose 20-500 µM, time hrs <=24
Outline: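 Compound stocks were made in DMSO and filtered. The turbidimetric assay used double-strength BHI, 20–500 μM, E. coli at final 10^4 CFU/mL, and sealed anaerobic plates at 37 °C. OD690 was read every 5 min over 24 h.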

[4] = system: Escherichia coli; assay: Antibacterial activity against Escherichia coli by two-fold serial dilution method; assay type: functional
[5] = system: Escherichia coli; assay: Antibacterial activity against heat labile toxin gene positive Escherichia coli; assay type: functional
[6] = system: Escherichia coli; assay: Antibacterial activity against heat stable toxin gene positive Escherichia coli; assay type: functional
[7] = system: Escherichia coli; assay: Antibacterial activity against invasive E gene positive Escherichia coli; assay type: functional
[8] = system: Escherichia coli; assay: Antibacterial activity against Escherichia coli; assay type: functional
Outline: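 Strains: enteropathogenic E. coli O147:K89:K88 (Abbotstown) and non-fimbriated DSM 2840. Both were subcultured in BHI with shaking at 37 °C for 2 days, then inoculated at 10^4 CFU/mL final in BHI microplates. Extract stock was in water and pure compounds in DMSO, tested at 20–2000 μg/mL (extract), with ciprofloxacin as positive control. Plates were sealed for anaerobic conditions at 37 °C, and OD690 was read every 5 min for 24 h. MIC-level wells were plated on BHI agar (48 h). Three independent experiments were run in triplicate.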

[9] = system: Escherichia coli; assay: Antibacterial activity against Shiga-like toxin positive Escherichia coli; assay type: functional
[10] = system: Escherichia coli; assay: Antibacterial activity against Escherichia coli ATCC 25922; assay type: functional
[11] = system: Escherichia coli; assay: Antibacterial activity against Escherichia coli IFO 3972; assay type: functional
[12] = system: IPEC-J2; assay: Induction of porcine IPEC-J2 cells monolayer development assessed as increase in transepithelial electrical resistance at 20 uM after 6 days by voltammetric method; assay type: functional, cell-based; conditions: Sus scrofa domesticus, time 6.0 day
Outline: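 IPEC-J2 cells were seeded at 5 × 10^5/insert (0.4 μm PET) and cultured until TEER exceeded 1 kΩ cm2 (day 7). Apical medium was then replaced with 20 μM compound or PBS and renewed at day 10, with basolateral medium changed in parallel. TEER was read with an EVOM2 chopstick electrode at days 10 and 13. Mann–Whitney test versus PBS.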

[13] = system: Escherichia coli; assay: Growth inhibition of Escherichia coli 0147:K89:K88 infected in porcine IPEC-J2 cells assessed as inhibition of EPEC adhesion 100 uM preincubated for 24 hrs followed by compound wash subsequently infected with bacteria by CFDA-SE staining based flow cytometric analysis; assay type: functional; conditions: 0147:K89:K88, IPEC-J2, in Sus scrofa
Outline: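 IPEC-J2 cells were seeded at 10^5/well and grown 7 days. On day 8 they were treated 24 h, then washed twice with warm PBS and given antibiotic-free medium. Infection used CFDA-SE-labelled (1 mM, 120 min, 37 °C) O147:K89:K88 at MOI 100 for 45 min, followed by three PBS washes and trypsinization. Flow cytometry measured MFI over 10 000 events. Mean ± SD of three experiments in triplicate; Dunnett's test versus PBS.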

[14] = system: Escherichia coli; assay: Growth inhibition of Escherichia coli 0147:K89:K88 measured every 5 mins for 24 hrs by turbidometric analysis; assay type: functional; conditions: time hrs <=24; outline: as §1
[15] = system: Escherichia coli; assay: Growth inhibition of Escherichia coli DSM 2840 assessed as lag time at 500 uM measured every 5 mins for 24 hrs by turbidometric analysis (reference value: 312 min); assay type: functional; conditions: time hrs <=24; outline: as §1
[16] = system: Escherichia coli; assay: Growth inhibition of Escherichia coli DSM 2840 assessed as lag time at 200 uM measured every 5 mins for 24 hrs by turbidometric analysis (reference value: 312 min); assay type: functional; conditions: time hrs <=24; outline: as §1
[17] = system: Escherichia coli; assay: Growth inhibition of Escherichia coli DSM 2840 assessed as lag time at 100 uM measured every 5 mins for 24 hrs by turbidometric analysis (reference value: 312 min); assay type: functional; conditions: time hrs <=24; outline: as §1
[18] = system: Escherichia coli; assay: Growth inhibition of Escherichia coli DSM 2840 assessed as lag time at 50 uM measured every 5 mins for 24 hrs by turbidometric analysis (reference value: 312 min); assay type: functional; conditions: time hrs <=24; outline: as §1
[19] = system: Escherichia coli; assay: Growth inhibition of Escherichia coli DSM 2840 assessed as lag time at 10 uM measured every 5 mins for 24 hrs by turbidometric analysis (reference value: 312 min); assay type: functional; conditions: time hrs <=24; outline: as §1
[20] = system: Escherichia coli; assay: Growth inhibition of Escherichia coli DSM 2840 assessed as lag time at 20 uM measured every 5 mins for 24 hrs by turbidometric analysis (reference value: 312 min); assay type: functional; conditions: time hrs <=24; outline: as §1
[21] = system: Escherichia coli; assay: Growth inhibition of Escherichia coli DSM 2840 assessed as lag time at 5 uM measured every 5 mins for 24 hrs by turbidometric analysis (reference value: 312 min); assay type: functional; conditions: time hrs <=24; outline: as §1
[22] = system: Escherichia coli; assay: Growth inhibition of Escherichia coli 0147:K89:K88 assessed as lag time at 500 uM measured every 5 mins for 24 hrs by turbidometric analysis (reference value: 300 min); assay type: functional; conditions: time hrs <=24; outline: as §1
[23] = system: Escherichia coli; assay: Growth inhibition of Escherichia coli 0147:K89:K88 assessed as lag time at 200 uM measured every 5 mins for 24 hrs by turbidometric analysis (reference value: 300 min); assay type: functional; conditions: time hrs <=24; outline: as §1
[24] = system: Escherichia coli; assay: Growth inhibition of Escherichia coli 0147:K89:K88 assessed as lag time at 100 uM measured every 5 mins for 24 hrs by turbidometric analysis (reference value: 300 min); assay type: functional; conditions: time hrs <=24; outline: as §1
[25] = system: Escherichia coli; assay: Growth inhibition of Escherichia coli 0147:K89:K88 assessed as lag time at 50 uM measured every 5 mins for 24 hrs by turbidometric analysis (reference value: 300 min); assay type: functional; conditions: time hrs <=24; outline: as §1
[26] = system: Escherichia coli; assay: Growth inhibition of Escherichia coli 0147:K89:K88 assessed as lag time at 20 uM measured every 5 mins for 24 hrs by turbidometric analysis (reference value: 300 min); assay type: functional; conditions: time hrs <=24; outline: as §1
[27] = system: Escherichia coli; assay: Growth inhibition of Escherichia coli 0147:K89:K88 assessed as lag time at 10 uM measured every 5 mins for 24 hrs by turbidometric analysis (reference value: 300 min); assay type: functional; conditions: time hrs <=24; outline: as §1
[28] = system: Escherichia coli; assay: Growth inhibition of Escherichia coli 0147:K89:K88 assessed as lag time at 5 uM measured every 5 mins for 24 hrs by turbidometric analysis (reference value: 300 min); assay type: functional; conditions: time hrs <=24; outline: as §1
[29] = system: Escherichia coli; assay: Growth inhibition of Escherichia coli DSM 2840 assessed as doubling time at 500 uM measured every 5 mins for 24 hrs by turbidometric analysis (reference value: 31.6 +/- 0.8 min); assay type: functional; conditions: time hrs <=24; outline: as §1
[30] = system: Escherichia coli; assay: Growth inhibition of Escherichia coli DSM 2840 assessed as doubling time at 200 uM measured every 5 mins for 24 hrs by turbidometric analysis (reference value: 31.6 +/- 0.8 min); assay type: functional; conditions: time hrs <=24; outline: as §1
[31] = system: Escherichia coli; assay: Growth inhibition of Escherichia coli DSM 2840 assessed as doubling time at 100 uM measured every 5 mins for 24 hrs by turbidometric analysis (reference value: 31.6 +/- 0.8 min); assay type: functional; conditions: time hrs <=24; outline: as §1
[32] = system: Escherichia coli; assay: Growth inhibition of Escherichia coli DSM 2840 assessed as doubling time at 50 uM measured every 5 mins for 24 hrs by turbidometric analysis (reference value: 31.6 +/- 0.8 min); assay type: functional; conditions: time hrs <=24; outline: as §1
[33] = system: Escherichia coli; assay: Growth inhibition of Escherichia coli DSM 2840 assessed as doubling time at 20 uM measured every 5 mins for 24 hrs by turbidometric analysis (reference value: 31.6 +/- 0.8 min); assay type: functional; conditions: time hrs <=24; outline: as §1
[34] = system: Escherichia coli; assay: Growth inhibition of Escherichia coli DSM 2840 assessed as doubling time at 10 uM measured every 5 mins for 24 hrs by turbidometric analysis (reference value: 31.6 +/- 0.8 min); assay type: functional; conditions: time hrs <=24; outline: as §1
[35] = system: Escherichia coli; assay: Growth inhibition of Escherichia coli DSM 2840 assessed as doubling time at 5 uM measured every 5 mins for <=24 hrs by turbidometric analysis (reference value: 31.6 +/- 0.8 min); assay type: functional; conditions: time hrs <=24; outline: as §1
[36] = system: Escherichia coli; assay: Growth inhibition of Escherichia coli 0147:K89:K88 assessed as doubling time at 500 uM measured every 5 mins for 24 hrs by turbidometric analysis (reference value: 34.1 +/- 0.5 min); assay type: functional; conditions: time hrs <=24; outline: as §1
[37] = system: Escherichia coli; assay: Growth inhibition of Escherichia coli 0147:K89:K88 assessed as doubling time at 200 uM measured every 5 mins for 24 hrs by turbidometric analysis (reference value: 34.1 +/- 0.5 min); assay type: functional; conditions: time hrs <=24; outline: as §1
[38] = system: Escherichia coli; assay: Growth inhibition of Escherichia coli 0147:K89:K88 assessed as doubling time at 100 uM measured every 5 mins for 24 hrs by turbidometric analysis (reference value: 34.1 +/- 0.5 min); assay type: functional; conditions: time hrs <=24; outline: as §1
[39] = system: Escherichia coli; assay: Growth inhibition of Escherichia coli 0147:K89:K88 assessed as doubling time at 50 uM measured every 5 mins for 24 hrs by turbidometric analysis (reference value: 34.1 +/- 0.5 min); assay type: functional; conditions: time hrs <=24; outline: as §1
[40] = system: Escherichia coli; assay: Growth inhibition of Escherichia coli 0147:K89:K88 assessed as doubling time at 20 uM measured every 5 mins for 24 hrs by turbidometric analysis (reference value: 34.1 +/- 0.5 min); assay type: functional; conditions: time hrs <=24; outline: as §1
[41] = system: Escherichia coli; assay: Growth inhibition of Escherichia coli 0147:K89:K88 assessed as doubling time at 10 uM measured every 5 mins for 24 hrs by turbidometric analysis (reference value: 34.1 +/- 0.5 min); assay type: functional; conditions: time hrs <=24; outline: as §1
[42] = system: Escherichia coli; assay: Growth inhibition of Escherichia coli 0147:K89:K88 assessed as doubling time at 5 uM measured every 5 mins for 24 hrs by turbidometric analysis (reference value: 34.1 +/- 0.5 min); assay type: functional; conditions: time hrs <=24; outline: as §1

With `O=c1oc2cc(O)ccc2c2cc(O)c(O)cc12` the Activity [1] was “inactive”, the “growth inhibition (GI)” value [2] was “inactive” and the “growth inhibition (GI)” value [3] was “inactive”.

For `O=c1oc2cc(O)ccc2c2ccc(O)cc12`, the Activity [1] was “inactive”, the “growth inhibition (GI)” value [2] was “inactive” and the “growth inhibition (GI)” value [3] was “inactive”.

Compound `O=C1OC[C@H]2OC(=O)c3cc(O)c(O)c(O)c3-c3c(O)c(O)c(O)c4c3C(=O)O[C@H]([C@H]3OC(=O)c5c-4c(O)c(O)c(O)c5[C@H]3O)[C@@H]2OC(=O)c2cc(O)c(O)c(O)c2-c2c1cc(O)c(O)c2O` [CASTALAGIN] has an MIC [4] of 533 µM (≈ 498 µg/mL), an MIC [5] of 705 µM (≈ 659 µg/mL) and an MIC [6] of 705 µM (≈ 659 µg/mL). For the same compound, the MIC [7] was 705 µM (≈ 659 µg/mL), the MIC [8] was 705 µM (≈ 659 µg/mL) and the MIC [9] was 705 µM (≈ 659 µg/mL). The MIC [10] was 705 µM (≈ 659 µg/mL), the MIC [11] was 705 µM (≈ 659 µg/mL) and the Activity [12] was “Active”. For the same compound, the inhibition at 100 µM [13] was 37.7%, the MIC [14] was 500 µM (≈ 467 µg/mL) and the Time [15] was >1440 min. For the same compound, the Time [16] was 870 min, the Time [17] was 515 min and the Time [18] was 422 min. It also gave a Time [19] of 320 min, a Time [20] of 347 min and a Time [21] of 322 min. For the same compound, the Time [22] was >1440 min, the Time [23] was 722 min and the Time [24] was 647 min. For the same compound, the Time [25] was 502 min, the Time [26] was 380 min and the Time [27] was 310 min. For the same compound, the Time [28] was 317 min, the Time [29] was >1440 min and the Time [30] was 56.8 min. It also gave a Time [31] of 42.9 min, a Time [32] of 43 min and a Time [33] of 38.1 min. For the same compound, the Time [34] was 34.9 min, the Time [35] was 33.4 min and the Time [36] was >1440 min. For the same compound, the Time [37] was 35.9 min, the Time [38] was 36.6 min and the Time [39] was 45.3 min. The Time [40] was 45.6 min, the Time [41] was 34.3 min and the Time [42] was 36.8 min.
